Results: paper PMC2748767 (Journal of medicinal chemistry, 2009)

Tests used:
[1] = tested on: thymidine kinase-deficient (TK-) HSV-1 KOS strain resistant to ACV (ACVr); assay: Anti-TK-deficient HSV-1; format: cell-based; conditions: versus HSV-1 and HSV-2
HIV-1 X4LAI.04 = assay: Anti-HIV-1 assay in MT-4 cell cultures; format: cell-based; conditions: HIV-1 X4LAI.04 in MT-4 cells, 3 days, 50% suppression of p24 production
CEM cells = assay: Cytostatic activity in CEM cells; format: cell-based; conditions: Homo sapiens, CCRF-CEM, read-out: Cytostatic activity IC50 CEM
[2] = Hydrolysis of ProTides in crude CEM cell extracts; format: in vitro ADME, human; conditions: 10 μM, 37 °C; for conversion in CEM cell extracts: within one hour of incubation
Summary of the method: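 Exponentially growing CEM cells were washed twice in PBS, resuspended in PBS and sonicated. The extract was cleared by centrifugation (10 min, 15,000 rpm) and frozen at -20 °C. Test compound (10 μM) was incubated in crude extract at 37 °C for 30, 60 and 120 min. Aliquots were quenched in cold methanol and centrifuged, and supernatants went to reverse-phase C18 HPLC. Results are given as percent disappearance of intact parent.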

[3] = Hydrolysis of ProTides in tonsil extracts; format: in vitro ADME, human; conditions: data not shown
Summary of the method: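 Tonsil tissues were washed twice in PBS, resuspended in PBS and homogenised mechanically. The extract was cleared by centrifugation (10 min, 15,000 rpm) and frozen at -20 °C. Test compound (10 μM) was incubated in crude extract at 37 °C for 30, 60 and 120 min. Aliquots were quenched in cold methanol and centrifuged, and supernatants went to reverse-phase C18 HPLC to separate parent from hydrolysis products.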

carboxypeptidase Y = carboxypeptidase Y (Saccharomyces cerevisiae, UniProt P00729); assay: Carboxypeptidase Y-mediated cleavage monitored by 31P-NMR; format: in vitro ADME; conditions: for conversion by carboxypeptidase Y (in words): d6-acetone and trizma buffer pH 7.6, 31P-NMR; for half-life: yeast, carboxypeptidase Y (isolated enzyme), pH 7.6
Sequence of carboxypeptidase Y (P00729 112-532): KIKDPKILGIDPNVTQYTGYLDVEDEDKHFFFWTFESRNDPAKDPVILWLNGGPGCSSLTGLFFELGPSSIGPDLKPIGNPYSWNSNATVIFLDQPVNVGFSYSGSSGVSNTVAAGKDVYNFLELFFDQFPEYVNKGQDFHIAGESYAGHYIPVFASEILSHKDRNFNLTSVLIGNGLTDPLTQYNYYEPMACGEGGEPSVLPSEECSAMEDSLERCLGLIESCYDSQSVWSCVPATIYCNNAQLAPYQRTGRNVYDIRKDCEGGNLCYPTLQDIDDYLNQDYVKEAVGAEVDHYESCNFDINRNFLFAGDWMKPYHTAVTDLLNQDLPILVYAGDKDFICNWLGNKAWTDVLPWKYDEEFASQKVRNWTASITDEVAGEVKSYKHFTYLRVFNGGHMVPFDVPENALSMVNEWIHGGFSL
Summary of the method: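 Test compound was dissolved in d6-acetone plus trizma buffer (pH 7.6). A 31P-NMR blank spectrum was recorded for each sample before carboxypeptidase Y was added, and conversion was then followed by 31P-NMR.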

[4] = Stability in human serum monitored by 31P-NMR; format: in vitro ADME; conditions: after 12 h, 37 °C, DMSO/D2O
[5] = Stability in pH 1.0 buffer monitored by 31P-NMR; format: physicochemical

## Nc1nc2c(ncn2COCCO)c(=O)[nH]1 [ACV (1), acyclovir]
[1]
  loss of activity against thymidine kinase-deficient HSV-1: > 100 fold
HIV-1 X4LAI.04
  Antiviral Activity EC50 HIV-1 MT4: inactive

## C[C@H](NP(=O)(OCCOCn1cnc2c(=O)[nH]c(N)nc21)Oc1cccc2ccccc12)C(=O)OCc1ccccc1 (stereo partly drawn) [Compound 2, acyclovir-[1-naphthyl(benzoxy-L-alaninyl)] phosphate]
CEM cells
  IC50: 17 µM

## CCCOC(=O)[C@H](C)NP(=O)(OCCOCn1cnc2c(=O)[nH]c(N)nc21)Oc1cccc2ccccc12 (some centres unmarked) [Compound 3]
CEM cells
  IC50: 22 µM

## COC(=O)[C@H](C)NP(=O)(OCCOCn1cnc2c(=O)[nH]c(N)nc21)Oc1cccc2ccccc12 (some centres unmarked) [Compound 4]
CEM cells
  IC50: 57 µM
[2]
  conversion in CEM cell extracts: 65%
[3]
  hydrolysis in tonsil extracts (in words): efficiently hydrolyse

## C[C@H](NP(=O)(OCCOCn1cnc2c(=O)[nH]c(N)nc21)Oc1cccc2ccccc12)C(=O)OC(C)(C)C (some centres unmarked) [Compound 6]
Carboxypeptidase Y
  conversion by carboxypeptidase Y (in words): no conversion at all
[2]; after a 120 min-incubation period
  stability in CEM cell extracts (in words): entirely stable

## COC(=O)[C@H](C)NP(=O)(OCCOCn1cnc2c(=O)[nH]c(N)nc21)Oc1ccccc1 (some centres unmarked) [Compound 8]
CEM cells
  IC50: 67 ± 7.8 µM

## C[C@H](NP(=O)(OCCOCn1cnc2c(=O)[nH]c(N)nc21)Oc1ccccc1)C(=O)OCc1ccccc1 (some centres unmarked) [Compound 9]
Carboxypeptidase Y
  half-life: 0.283 h
[2]
  conversion in CEM cell extracts: > 95%
[3]
  hydrolysis in tonsil extracts (in words): efficiently hydrolyse
[4]
  compound still present in human serum: 56%
[5]
  half-life: 11 h

## CC(C)OC(=O)[C@H](C)NP(=O)(OCCOCn1cnc2c(=O)[nH]c(N)nc21)Oc1ccccc1 (some centres unmarked) [Compound 10]
Carboxypeptidase Y; ratio of half-lives versus compound 9
  times slower conversion by carboxypeptidase Y than 9: ca. 150 times
Carboxypeptidase Y
  half-life: 46 h

## Nc1nc2c(ncn2COCCOP(=O)(NC(Cc2ccccc2)C(=O)OCc2ccccc2)Oc2ccccc2)c(=O)[nH]1 (centres unmarked) [Compound 15]
CEM cells
  IC50: 42 µM

## COC(=O)[C@@H](NP(=O)(OCCOCn1cnc2c(=O)[nH]c(N)nc21)Oc1cccc2ccccc12)C(C)C (some centres unmarked) [Compound 17]
Carboxypeptidase Y
  half-life: 72 h

## COC(=O)[C@H](NP(=O)(OCCOCn1cnc2c(=O)[nH]c(N)nc21)Oc1cccc2ccccc12)C(C)C (some centres unmarked) [Compound 19]
Carboxypeptidase Y
  conversion by carboxypeptidase Y (in words): not processed
